# Assay results from ChEMBL document CHEMBL3259663, “3-Amido-3-aryl-piperidines: A Novel Class of Potent, Selective, and Orally Active GlyT1 Inhibitors” (ACS Med Chem Lett, 2014).
# Activity calls are given as the source filed them. The rule behind the calls is not given here.
# What was measured:
# Striatum [1] = assay: Maximal induction of extracellular glycine level in rat striatum at 10 mg/kg, po relative to basal level; assay type: functional
# In short: (§1)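 Rat striatal microdialysis after a 10 mg/kg oral dose. Extracellular glycine measured as fold over basal levels, with sampling stopped at 3 h. Plasma and brain exposures determined at 3 h post-dose. n = 6.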
# Striatum [2] = assay: Induction of extracellular glycine level in rat striatum at 10 mg/kg, po after 3 hrs relative to basal level; assay type: functional; in short: as §1
# Mus musculus = assay: Inhibition of L687414-induced hyperlocomotion in po dosed mouse assessed horizontal activity at 8 ng/ml plasma concentration; assay type: functional, organism-based
# [3] = Ratio of drug level from brain to plasma rat at 10 mg/kg, po; assay type: ADME, organism-based; set-up: dose 10 mg/kg, route oral; conditions: brain and plasma, read-out: BPR; in short: as §1
# [4] = biological target: T1, Sodium- and chloride-dependent glycine transporter 1 (Mus musculus, UniProt P28571); assay: Inhibition of mouse GlyT1
# T1 sequence (P28571 whole entry): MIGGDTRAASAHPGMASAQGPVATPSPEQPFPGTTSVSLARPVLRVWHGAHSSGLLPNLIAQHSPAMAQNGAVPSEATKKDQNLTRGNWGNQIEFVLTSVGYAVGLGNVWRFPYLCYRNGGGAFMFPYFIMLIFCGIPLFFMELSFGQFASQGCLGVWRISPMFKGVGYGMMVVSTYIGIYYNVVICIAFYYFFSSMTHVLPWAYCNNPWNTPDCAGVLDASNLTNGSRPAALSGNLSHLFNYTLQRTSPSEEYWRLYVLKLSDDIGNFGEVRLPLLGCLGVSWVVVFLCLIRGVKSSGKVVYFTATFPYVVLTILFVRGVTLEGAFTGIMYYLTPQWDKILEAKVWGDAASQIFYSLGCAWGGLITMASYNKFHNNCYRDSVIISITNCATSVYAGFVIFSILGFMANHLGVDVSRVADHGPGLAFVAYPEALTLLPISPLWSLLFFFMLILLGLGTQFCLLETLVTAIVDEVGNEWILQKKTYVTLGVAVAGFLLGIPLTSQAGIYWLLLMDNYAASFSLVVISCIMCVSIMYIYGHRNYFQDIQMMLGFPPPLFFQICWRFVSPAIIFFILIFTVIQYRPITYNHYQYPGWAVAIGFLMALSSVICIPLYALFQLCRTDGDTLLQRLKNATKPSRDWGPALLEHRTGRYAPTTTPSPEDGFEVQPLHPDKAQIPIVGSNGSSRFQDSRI
# Salmonella typhimurium = assay: Genotoxicity in Salmonella typhimurium by Ames test; assay type: toxicity, organism-based; conditions: salmonella enterica subsp. enterica serovar typhimurium
# [5] = Permeability of the compound by PAMPA; assay type: physicochemical; conditions: read-out: permeability
# [6] = Octanol-phosphate buffer partition coefficient, log D of the compound at pH 7.4; assay type: physicochemical
# In short: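 Distribution coefficient measured between 1-octanol and phosphate buffer at pH 7.4.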
# [7] = Volume of distribution at steady state in mouse at 1.7 mg/kg, iv; assay type: ADME, organism-based; set-up: dose 1.7 mg/kg, route intravenous; conditions: in vivo, read-out: Vdss
# In short: (§2)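 Mouse PK, single iv dose of 1.7 mg/kg. Values are the average of two independent experiments.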
# [8] = Fraction unbound in mouse at 7.7 mg/kg, po; assay type: ADME, organism-based; set-up: dose 7.7 mg/kg, route oral; conditions: in vivo, read-out: PPB
# In short: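 Mouse PK after a 7.7 mg/kg oral dose. Brain/plasma ratio taken at 1.5 h. Values are the average of two independent experiments.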
# MDR1A (P-gp) = assay: Efflux ratio of permeability in pig LLC-PK1 cells expressing mouse MDR1A; assay type: ADME, cell-based, Sus scrofa
# In short: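 Efflux ratio measured in LLC-PK1 cells stably expressing human MDR1 or mouse MDR1A.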
# [9] = Clearance in mouse at 1.7 mg/kg, iv; assay type: ADME, organism-based; set-up: dose 1.7 mg/kg, route intravenous; conditions: in vivo; in short: as §2
# [10] = Solubility of the compound at pH 6.5 by lyophilization solubility assay; assay type: physicochemical; conditions: buffer
# In short: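 Lyophilization solubility assay. DMSO solution of compound is lyophilized, dissolved in 0.05 M phosphate buffer pH 6.5, stirred 1 h, then shaken 2 h.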
smiles,measurement,setting,value
COc1cc(C(F)(F)F)cc(SC)c1C(=O)N[C@@]1(c2ccccc2)CCCN(C)C1,fold change (FC),Striatum [1],1.7
same,fold change (FC),Striatum [2],1.5
same,inhibition,Mus musculus,Active
same,Kp,[3],0.08
same,EC50,[4],5 nM
same,Activity,Salmonella typhimurium,Non-toxic
same,Papp,[5],7.4 ×10⁻⁶ cm/s
same,logD,[6],3.12
same,Vd,[7],8 L/kg
same,fraction unbound,[8],0.017
same,efflux ratio,MDR1A (P-gp),1.5
same,clearance,[9],54 mL/min/kg
same,solubility,[10],147 µg/mL
